What was measured:
[1] = test system: Human immunodeficiency virus 1; assay: Antiviral activity against wild type HIV1 infected in human HeLa cells assessed as decrease in viral infection after 72 hrs by beta-galactosidase reporter gene assay; assay type: functional, organism-based; conditions: Human immunodeficiency virus 1, HeLa
Procedure, shortened: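 HeLa CD4 LTR/β-Gal cells (1 × 10⁴/well, DMEM + 10% FBS) were pretreated with half-log compound dilutions. They were then infected at MOI 0.03 with single-cycle NL4-3 ΔEnv reporter virus pseudotyped with envelope from HEK 293 cotransfection. EC50 was the concentration halving β-galactosidase activity versus infected untreated cells. Values are mean ± SD or representative of three experiments.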

[2] = test system: Human immunodeficiency virus 1; assay: Antiviral activity against HIV1 harboring capsid I201V mutant protein infected in human HeLa cells assessed as decrease in viral infection after 72 hrs by beta-galactosidase reporter gene assay; assay type: functional, organism-based; conditions: Human immunodeficiency virus 1, HeLa
[3] = test system: Human immunodeficiency virus 1; assay: Antiviral activity against HIV1 harboring spacer peptide A1V mutant protein infected in human HeLa cells assessed as decrease in viral infection after […] by beta-galactosidase reporter gene assay; assay type: functional, organism-based; conditions: Human immunodeficiency virus 1, HeLa
Procedure, shortened: (§1)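 MT-2 cells were infected for 2 h with wild-type NL4-3 or recombinant NL4-3 carrying CA I201V or SP1 A1V. They were then cocultured with HeLa CD4 LTR/beta-Gal indicator cells in serially diluted compound. Beta-gal reporter was read after 4 days. EC50s are means ± SD of 3–6 experiments. Fold change is mutant EC50 divided by wild-type EC50.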

[4] = test system: Human immunodeficiency virus 1; assay: Selectivity ratio of EC50 for HIV1 harboring capsid I201V mutant protein infected in human HeLa cells to EC50 for wild type HIV1 infected in human HeLa cells; assay type: functional; procedure, shortened: as §1
[5] = test system: Human immunodeficiency virus 1; assay: Selectivity ratio of EC50 for HIV1 harboring spacer peptide A1V mutant protein infected in human HeLa cells to EC50 for wild type HIV1 infected in human HeLa cells; assay type: functional; procedure, shortened: as §1
[6] = test system: Human immunodeficiency virus 1; assay: Antiviral activity against HIV1 NL4-3 infected in human HeLa cells assessed as decrease in single-cycle viral infection after 72 hrs by beta-galactosidase reporter gene assay; assay type: functional, organism-based; conditions: Human immunodeficiency virus 1, NL4-3, HeLa
Procedure, shortened: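 HeLa CD4 LTR/beta-Gal cells (1 × 10⁴/well, DMEM + 10% FBS) were pre-dosed with half-log compound dilutions. They were infected at MOI 0.03 with single-cycle NL4-3 reporter virus made by cotransfecting HEK 293 cells with pNL4-3deltaEnv and an NL4-3 envelope vector. EC50 is from beta-gal reporter activity relative to infected untreated cells, across three experiments.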

[7] = test system: Human immunodeficiency virus 1; assay: Antiviral activity against HIV1 NL4-3 infected in HEK293 cells assessed as decrease in virus production at 2 times EC90 after 72 hrs by beta-galactosidase reporter gene assay; assay type: functional

Row | Structure (SMILES) | EC50 [1] | EC50 [2] | EC50 [3] | Ratio EC50 [4] | Ratio EC50 [5] | EC50 [6] | inhibition (INH) [7]
1 | C=C(C)[C@@H]1CC[C@]2(C(=O)O)CC[C@]3(C)[C@H](CC[C@@H]4[C@@]5(C)CC[C@H](OC(=O)CC(C)(C)C(=O)O)C(C)(C)[C@@H]5CC[C@]43C)[C@@H]12 [BEVIRIMAT] | 9 nM | 290 nM | > 1000 nM | 32 | >111 |  | 
2 | Cc1c(O)cccc1C(=O)N[C@@H](CSc1ccccc1)[C@H](O)CN1C[C@H]2CCCC[C@H]2C[C@H]1C(=O)NC(C)(C)C [NELFINAVIR] | 16 nM | 13 nM | 38 nM | 1 | 2 | > 1000 nM | 76%
3 | O=C1Nc2ccc(Cl)cc2[C@@](C#CC2CC2)(C(F)(F)F)O1 [EFAVIRENZ] |  | 0.6 nM | 1 nM |  |  |  | 24%
